Compound activity from PubChem BioAssay.
ERAP1 HTS inh – blocks human ERAP1 aminopeptidase activity. Q9NZ08. recombinant ERAP1, Leu-AMC fluorescence, 60 min. inhibition, % at 10.7 µM. actives 0.15% (n = 340,000);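 active means mean replicate inhibition of at least 30%, or all replicates individually reaching that 30% level; inactive means mean below 30% and not every replicate reaching it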;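 further: 0% = neutral control wells and 100% = L-leucinethiol positive control wells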
INS-1E GSIS act – primary screen for activators of insulin secretion dependent on glucose, INS-1E cells, GLuc reporter luminescence; INS-1E GLuc reporter insulin secretion, 2-3 h; activation, % at 16.6 µM; actives 0.61% (n = 370,000); AID 743287;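 active means lowest replicate activation of at least 40%, so every replicate reaches that level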;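 further: 0% = median of neutral control wells and 100% = median of IBMX positive control wells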
E-sel inducer – induces E-selectin expression in human endothelial cells | HUVEC E-selectin immunofluorescence imaging; normalized: neutral wells 0, TNF-alpha wells 100 | activation, % at 7.58 µM | P16581 | actives 0.37% (n = 260,000);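 active means mean E-selectin-positive cell signal at least 10% of the positive control, reached in at least 60% of replicates, without over 20% cell loss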
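Assay system: HUVEC, human umbilical vein endothelial cells / Amount: 3,000 HUVEC/well / Controls: TNF-alpha positive control, DMSO neutral control / Compound dosing: single concentration / Medium: EGM-2 over gelatin coat / Evaluation: percent E-selectin-positive cells / Signal: immunofluorescence imaging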
DENV2 CPE – DENV2-induced cell death inhibition; CPE inhibition, % at 9.99 µM; actives 1.7% (n = 350,000); DENV2-infected cells, cytopathic effect rescue, plate reader; in the data active means CPE inhibition above about 20%, passing the limit was not always enough; tested in BHK-21 cells;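 further: 0% = median of neutral control wells and 100% = median of positive control wells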
miR122 inh – blocks miR-122 activity in Huh7 sensor cells; Huh7 miR-122 Renilla luciferase sensor, 48 h; neutral wells = 0, positive control = 100; activation (reporter increase), % at 12.5 µM; actives 0.3% (n = 340,000); AID 602342;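 active means mean replicate activation score at least 90 and every replicate individually at or above 90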;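 further: higher luciferase means less miR-122 activity so hits act as miR-122 inhibitors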
CFTR F508del cor – correctors of CFTR F508del function in bronchial epithelial cells. activity (quench increase), % at 7.58 µM. CFBE cells, YFP halide quenching; stimulated with forskolin plus potentiator P3; % fluorescence drop versus neutral controls. actives 0.36% (n = 350,000);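 active means mean added fluorescence quench of at least 8% versus neutral control, with both replicates also reaching 8%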;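 further: cells transiently co-express mutant CFTR-F508del with the halide-sensitive YFP; corrector assay measuring rescue of mutant channel to the surface after 24 h compound exposure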
Numbers without * were called inactive; x = no result shown; ! = not active in a repeat; [ ] = another dose, or the depositor's remark. Hits are enriched below; roughly 2.6% of the tested compounds scored in any of these assays.

SMILES | ERAP1 HTS inh | INS-1E GSIS act | E-sel inducer | DENV2 CPE | miR122 inh | CFTR F508del cor
O=C(NCc1ccncc1)C1=NN(c2ccccc2)C(=O)CC1 | -1.3 | 8.3 | x | -3.4 | x | -2.9
O=C(CSc1ncn[nH]1)c1ccccc1 | x | x | x | x | -11.1 | x
O=C(NCC[C@@H]1CC[C@@H](NC(=O)c2ccccc2F)[C@@H](CO)O1)c1cnccn1 | 1.2 | -1.5 | -0.2 | -2.7 | x | 0.7
CCc1ccc(OCC(O)CN2CCN(c3ccccc3)CC2)cc1 (stereo unspecified) | 4.1 | 0.8 | 0.0 | 83.4* | 3.8 | -1.3
COC(=O)C1=C(C)N(C)C(=NCc2cccc(C(F)(F)F)c2)NC1c1ccccc1 (stereo unspecified) | 0.2 | -24.0 | 0.2 | -1.5 | x | 1.6
COc1ccc(NC(=O)Nc2ccc3c(c2)C(=O)N([C@H](C)CO)C[C@@H](C)[C@@H](CN(C)C(=O)Nc2ccc(OC)cc2)OCCCC[C@@H](C)O3)cc1 | 0.9 | 8.8 | 0.1 | 48.5* | x | -1.4
O=C(C[C@@H]1C=C[C@H](NC(=O)NC2CCCCC2)[C@@H](CO)O1)NCc1ccc(F)cc1 | -0.9 | 4.1 | 0.4 | 2.9 | -7.9[16.7 µM] | -1.9
COc1ccc(S(=O)(=O)N[C@@H]2CC[C@H](CC(=O)N3CCC(Cc4ccccc4)CC3)O[C@H]2CO)cc1 | -2.9 | -20.9 | -0.3 | -0.7 | x | -0.3
CCC(=O)N1[C@H](CN(C)C(C)=O)[C@H](c2ccc(-c3cccnc3)cc2)[C@@H]1CO | 0.7 | 10.5 | 0.0 | 29.2* | -42.6[16.7 µM] | -1.4
C/C(=N\Nc1ccccn1)c1ccc(S(=O)(=O)NCc2ccco2)cc1 | x | -1.7 | x | x | 110.1* | x
COC(=O)C1=C(C)N(C)C(=NCc2ccccc2)NC1c1ccccc1C(F)(F)F (stereo unspecified) | -3.9 | 21.0 | 1.4 | x | x | 1.3
Cc1cccc(-c2ccc([C@H]3[C@H]4CN(S(=O)(=O)c5cccc(C)c5)CCCCN4[C@H]3CO)cc2)c1 | -3.3 | -4.5 | -0.1 | 28.7* | 1.3[16.7 µM] | -4.9
CC(=O)N(C)C[C@@H]1Oc2ncc(-c3cccnc3)cc2C(=O)N([C@@H](C)CO)C[C@H]1C | 0.0 | 2.6 | -0.4 | 10.8 | -5.0[16.7 µM] | -0.2
COc1cc(OC)cc(-c2c(-c3cccs3)c3cc(-c4ccc(N(C)C)nc4)ccc3n2C)c1 | 8.0 | 27.5 | 0.2 | 33.6* | 30.6 | 3.1
CC(C)NC(=O)Nc1ccc2c(c1)CC(=O)N([C@@H](C)CO)C[C@H](C)[C@@H](CN(C)Cc1ccccc1)O2 | -3.5 | 8.0 | -0.2 | -12.4 | 2.5[16.7 µM] | 2.1
C[C@@H]1CN([C@@H](C)CO)C(=O)c2cccc(NC(=O)c3ccncc3)c2O[C@@H]1CN(C)Cc1ccc(Oc2ccccc2)cc1 | -0.1 | x | 0.0 | -0.5 | -2.4[16.7 µM] | -0.6
CCC(=O)Nc1ccc2c(c1)C(=O)N(C)C[C@@H](OC)[C@@H](C)CN(C(C)=O)[C@H](C)CO2 | -0.1 | -0.4 | -0.1 | 16.4 | 0.7[16.7 µM] | x
Cc1nnc(SCC(=O)Nc2cc(Cl)ccc2Cl)n1CC1CCCO1 (stereo unspecified) | -1.4 | 73.5* | x | -8.7 | -3.5 | -1.7
CNS(=O)(=O)c1cccc(C(=O)OCc2cc(=O)oc3c(C)c(O)ccc23)c1 | 2.2 | -9.7 | 0.2 | 8.4 | -14.4 | 1.6
COc1ccc2c3c([nH]c2c1)[C@H](CO)N(C(=O)c1ccc(F)cc1)CC31CN(Cc2cccnc2)C1 | -2.2 | 17.8 | -0.1 | 44.6* | x | -2.1
COc1cccc(/C=N/NC(=O)C(=O)N2CCCCCC2)c1O | -3.0 | -2.1 | 0.7 | -3.4 | -5.1 | 4.6
